Experimental data published in ChEMBL document CHEMBL4014308, “Amphiphilic Tobramycin-Lysine Conjugates Sensitize Multidrug Resistant Gram-Negative Bacteria to Rifampicin and Minocycline” (J Med Chem, 2017).
≈ marks a conversion by molar mass, not a printed value. Calls of active or inactive are those of the source. The calls are words filed in the database; no cut-off is given here.

Tests used:
Format in all cases: functional
Pseudomonas aeruginosa [1] = experiment: Antibacterial activity against multidrug/extremely drug-resistant/colistin-resistant Pseudomonas aeruginosa isolate 101243 after 18 hrs by microtiter dilution assay
Summary of the method: (§1)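 Broth microdilution following CLSI guidelines. An overnight culture was adjusted to 0.5 McFarland in saline, then diluted 1:50 in Mueller-Hinton broth. This inoculum was added in equal volume to 2-fold serial dilutions of agent in MHB and incubated 18 h at 37 °C. MIC was the lowest concentration with no visible growth.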

Pseudomonas aeruginosa [2] = experiment: Bactericidal activity against Pseudomonas aeruginosa PAO1 at 0.125 times antibacterial MIC after 6 hrs
Acinetobacter baumannii [3] = experiment: Antibacterial activity against multidrug-resistant Acinetobacter baumannii 110193 after 18 hrs by microtiter dilution assay; details: Acinetobacter baumannii, 110193, 18 h; summary of the method: as §1
Pseudomonas aeruginosa [4] = experiment: Antibacterial activity against multidrug/extremely drug-resistant/colistin-susceptible Pseudomonas aeruginosa isolate P264-104354 after 18 hrs by microtiter dilution assay; summary of the method: as §1
Pseudomonas aeruginosa [5] = experiment: Antibacterial activity against multidrug/extremely drug-resistant/colistin-susceptible Pseudomonas aeruginosa isolate P259-96918 after 18 hrs by microtiter dilution assay; summary of the method: as §1
Pseudomonas aeruginosa [6] = experiment: Antibacterial activity against multidrug/extremely drug-resistant/colistin-susceptible Pseudomonas aeruginosa isolate P262-101856 after 18 hrs by microtiter dilution assay; summary of the method: as §1
Pseudomonas aeruginosa [7] = experiment: Antibacterial activity against multidrug/extremely drug-resistant/colistin-susceptible Pseudomonas aeruginosa isolate 100036 after 18 hrs by microtiter dilution assay; summary of the method: as §1
Pseudomonas aeruginosa [8] = experiment: Antibacterial activity against Pseudomonas aeruginosa PAO1 after 25 serial passages at 0.125 times MIC by microtiter dilution assay
Enterobacter cloacae = experiment: Antibacterial activity against multidrug-resistant Enterobacter cloacae 117029 after 18 hrs by microtiter dilution assay; details: Enterobacter cloacae, 117029, 18 h; summary of the method: as §1
Pseudomonas aeruginosa [9] = experiment: Bactericidal activity against Pseudomonas aeruginosa PAO1 at 4 times antibacterial MIC after 2 hrs
Summary of the method: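 Time-kill with P. aeruginosa PAO1. A 0.5 McFarland suspension was diluted 1:50 in LB broth and exposed to agent in PBS (pH 7.2) at 1/2×, 1×, 2× or 4× MIC at 37 °C for 6 h. Samples at 0, 10, 30, 60, 90, 120, 240 and 360 min were serially diluted in PBS, plated on LB agar, and colonies counted after 20 h at 37 °C.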

Pseudomonas aeruginosa [10] = experiment: Antibacterial activity against multidrug/extremely drug-resistant/colistin-resistant Pseudomonas aeruginosa isolate 91433 after 18 hrs by microtiter dilution assay; summary of the method: as §1
Pseudomonas aeruginosa [11] = experiment: Antibacterial activity against multidrug/extremely drug-resistant/colistin-susceptible Pseudomonas aeruginosa isolate P262-101856 infected in Galleria mellonella assessed as mortality at 75 mg/kg after 24 hrs relative to control; details: isolate P262-101856, 24 h
Summary of the method: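 Galleria mellonella larvae (about 250 mg, used within 7 days; 15 per group) were injected with 10 µL of XDR P. aeruginosa P262 at 1.0×10^3 CFU/mL. At 2 h they received a single 10 µL injection: monotherapy at 75 mg/kg, or combinations at 12.5+12.5 to 75+75 mg/kg. PBS vehicle served as control. Survival was scored over 24 h at 37 °C.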

Acinetobacter baumannii [12] = experiment: Antibacterial activity against multidrug-resistant Acinetobacter baumannii AB030 after 18 hrs by microtiter dilution assay; details: AB030, 18 h; summary of the method: as §1
Acinetobacter baumannii [13] = experiment: Antibacterial activity against multidrug-resistant Acinetobacter baumannii AB027 after 18 hrs by microtiter dilution assay; details: AB027, 18 h; summary of the method: as §1
Klebsiella pneumoniae = experiment: Antibacterial activity against multidrug-resistant Klebsiella pneumoniae 116381 after 18 hrs by microtiter dilution assay; details: Klebsiella pneumoniae, 116381, 18 h; summary of the method: as §1
Pseudomonas aeruginosa [14] = experiment: Antibacterial activity against multidrug/extremely drug-resistant/colistin-susceptible Pseudomonas aeruginosa isolate 101885 after 18 hrs by microtiter dilution assay; summary of the method: as §1
Pseudomonas aeruginosa [15] = experiment: Antibacterial activity against Pseudomonas aeruginosa PAO1 after 18 hrs by microtiter dilution assay; summary of the method: as §1
Acinetobacter baumannii [16] = experiment: Antibacterial activity against multidrug-resistant Acinetobacter baumannii AB031 after 18 hrs by microtiter dilution assay; details: AB031, 18 h; summary of the method: as §1
Pseudomonas aeruginosa [17] = experiment: Antibacterial activity against Pseudomonas aeruginosa PAO1 assessed as ratio of MIC after 25 serial passages to MIC before 25 serial passages by microtiter dilution assay
Summary of the method: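 Sequential passaging of wild-type PAO1 with single drugs or drug combinations. MIC was tested in MHB for 18 h. Cells from the well at half the MIC were adjusted to 0.5 McFarland in saline, diluted 1:50 in fresh MHB and used for the next MIC test. This was repeated for 25 passages, and the fold change in MIC was plotted against passage number.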

Pseudomonas aeruginosa [18] = experiment: Induction of cytoplasmic membrane depolarization in Pseudomonas aeruginosa PAO1 up to 300 secs by diSC3-5 staining based fluorescence assay
Summary of the method: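 Mid-log PAO1 washed in 5 mM HEPES pH 7.4 with 20 mM glucose and resuspended to OD600 0.05. Cells were loaded with 0.2 mM EDTA and 0.4 µM diSC3-5 for 2 h at 37 °C in the dark, then equilibrated with 100 mM KCl for 30 min. Agent was added and fluorescence followed at 622/670 nm; agents tested at 32 µg/mL.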

Pseudomonas aeruginosa [19] = experiment: Disruption of proton motive force in Pseudomonas aeruginosa PAO1 cytoplasmic membrane assessed as repression of bacterial swimming motility at sub-MIC after 20 hrs
Summary of the method: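 Swim plates of 0.3% agar with tryptone 5 g/L and NaCl 2.5 g/L, agent mixed into the medium and plates dried 2 h. PAO1 at 1.0 McFarland in 0.85% saline was point-inoculated at the center, and plates incubated 20 h at 37 °C before swim diameter was imaged.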

Pseudomonas aeruginosa [20] = experiment: Induction of outer membrane permeabilization in Pseudomonas aeruginosa PAO1 at 32 ug/ml after 30 mins by CFDASE staining based fluorescence assay
Summary of the method: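 Log-phase PAO1 washed in PBS, brought to OD600 0.5 and loaded with 100 µM CFDASE for 30 min at 37 °C, then washed. Cells were exposed to agent for 30 min at 37 °C and supernatant fluorescence read at 488/520 nm. Untreated cells were subtracted; 1% Triton X-100 served as positive control.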

Pseudomonas aeruginosa [21] = experiment: Potentiation of rifampicin-induced antibacterial activity against Pseudomonas aeruginosa PAO1 at 4 ug/ml after 18 hrs by checkerboard assay
Summary of the method: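 Checkerboard in MHB with a 10 × 7 matrix: antibiotic serially diluted along one axis, adjuvant along the other. Inoculum was a 1:50 dilution of a 0.5 McFarland suspension, incubated 18 h at 37 °C and read on a plate reader. Each FIC is the concentration in a no-growth well divided by the MIC alone; FIC index is their sum, with ≤0.5 taken as synergy.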

Pseudomonas aeruginosa [22] = experiment: Potentiation of novobiocin-induced antibacterial activity against Pseudomonas aeruginosa PAO1 at 4 ug/ml after 18 hrs by checkerboard assay

Molecule: CO[C@H]1/C=C/O[C@@]2(C)Oc3c(C)c(O)c4c(O)c(c(/C=N/N5CCN(C)CC5)c(O)c4c3C2=O)NC(=O)/C(C)=C\C=C\[C@H](C)[C@H](O)[C@@H](C)[C@@H](O)[C@@H](C)[C@H](OC(C)=O)[C@@H]1C [RIFAMPIN]
- MIC (Pseudomonas aeruginosa [1]; isolate 101243, 18 h): 8 µg/mL (≈ 9.72 µM)
- Activity (Pseudomonas aeruginosa [2]): inactive
- MIC (Acinetobacter baumannii [3]): 2 µg/mL (≈ 2.43 µM)
- MIC (Pseudomonas aeruginosa [4]; isolate P264-104354, 18 h): 16 µg/mL (≈ 19.4 µM)
- MIC (Pseudomonas aeruginosa [5]; isolate P259-96918, 18 h): 16 µg/mL (≈ 19.4 µM)
- MIC (Pseudomonas aeruginosa [6]; isolate P262-101856, 18 h): 1020 µg/mL (≈ 1240 µM)
- MIC (Pseudomonas aeruginosa [7]; isolate 100036, 18 h): 16 µg/mL (≈ 19.4 µM)
- Activity (Pseudomonas aeruginosa [8]): Active
- MIC (Enterobacter cloacae): 16 µg/mL (≈ 19.4 µM)
- Activity (Pseudomonas aeruginosa [9]): Active
- MIC (Pseudomonas aeruginosa [10]; isolate 91433, 18 h): 16 µg/mL (≈ 19.4 µM)
- mortality at 75 mg/kg (Pseudomonas aeruginosa [11]): 100%
- MIC (Acinetobacter baumannii [12]): > 256 µg/mL
- MIC (Acinetobacter baumannii [13]): 2 µg/mL (≈ 2.43 µM)
- MIC (Klebsiella pneumoniae): 1020 µg/mL (≈ 1240 µM)
- MIC (Pseudomonas aeruginosa [14]; isolate 101885, 18 h): 16 µg/mL (≈ 19.4 µM)
- MIC (Pseudomonas aeruginosa [15]; PAO1, 18 h): 16 µg/mL (≈ 19.4 µM)
- MIC (Acinetobacter baumannii [16]): 2 µg/mL (≈ 2.43 µM)

Molecule: COLISTIN
- Ratio (Pseudomonas aeruginosa [17]): 1024
- MIC (Pseudomonas aeruginosa [1]): > 1020 µg/mL
- Activity (Pseudomonas aeruginosa [18]): Dose-dependent effect
- MIC (Pseudomonas aeruginosa [4]): 4 µg/mL
- MIC (Pseudomonas aeruginosa [5]): 0.5 µg/mL
- MIC (Pseudomonas aeruginosa [6]): 2 µg/mL
- MIC (Pseudomonas aeruginosa [7]): 2 µg/mL
- MIC (Pseudomonas aeruginosa [10]): 4 µg/mL
- Activity (Pseudomonas aeruginosa [19]): Active
- MIC (Pseudomonas aeruginosa [14]): 0.5 µg/mL
- Activity (Pseudomonas aeruginosa [20]): Active
- Activity (Pseudomonas aeruginosa [21]): Active
- Activity (Pseudomonas aeruginosa [22]): Active
- MIC (Pseudomonas aeruginosa [15]): 1 µg/mL
